Assay results taken from the EternaBench riboswitch data.

Tested on: MS2 coat protein
Assay: apparent Kd, MS2 coat protein; higher = weaker binding; RNA-MaP array; FMN 200 µM where present
How it was run: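 On Illumina sequencing-chip clusters, designs were transcribed by stalled E. coli RNA polymerase and titrated with SNAP-549-labelled MS2 coat protein (0.7 or 1.5 nM, doubling to 3 µM), without and then with constant ligand, in 100 mM Tris-HCl pH 7.5, 80 mM KCl, 4 mM MgCl2, BSA, DTT, yeast tRNA and Tween-20. Apparent Kd is the median of filtered per-cluster curve fits to green signal normalised to red-channel RNA signal and control-cluster median Fmax.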

[1] = designed as: OFF switch for flavin mononucleotide, no ligand
[2] = ligand present: flavin mononucleotide, designed as: OFF switch for flavin mononucleotide
[3] = designed as: ON switch for flavin mononucleotide, no ligand
[4] = ligand present: flavin mononucleotide, designed as: ON switch for flavin mononucleotide

Row | Sequence | apparent Kd [1] [nM] | apparent Kd [2] [nM] | apparent Kd [3] [nM] | apparent Kd [4] [nM]
1 | CAGAGUUGGUAAGGAUAUCCCACAUUAUUCUGACCCGUGCAAGCUACAUGAGGAUCACCCAUGUGGGAGAAGGUGCGUUAAAGA | 39 | 35 |  | 
2 | GGAUGACAAAGUCAUCCUAAACGAACAUGAGGAUCACCCAUGUAGGAUAUGCUACACAAAGUGUAGCAGAAGGACAUGUGCCUU | 37.1 | 269 |  | 
3 | AACCUAUUACAGAAGGCCAGCUACAUGAGGAUCACCCAUGUCGAGUCAUGGAGGAUAUGUAGUAAUUUACUCGCGGAUGAGUAA |  |  | 23.8 | 5.35
4 | AGUCUCACUGAAGGAUAUGCAGGGUUUCAAGGGUUUCCUGCGACAUGAGGAUCACCCAUGUAAAUGCAGAAGGUCAGGACCCAA | 6.63 | 32.8 |  | 
5 | CUUUUGUGAGGAUAUCAGUAGUAAUACAAUAGUAUUACUACUGAGAAGGCACAUGAGGAUCACCCAUGUUCCUC | 45 | 162 |  | 
6 | GUCAGCUCGUGAGGAUAUACAUGUGCUGGAUACAGCACUAUUAAAUUCACAUGAGGAUCACCCAUGUAGAAGGCACGAGCUGAU | 15.6 | 17.8 |  | 
7 | AAAGUGUCAGGAUAUGCGAAGGCAUCUGACAGAUGAGGAUCGCAGAAGGGACAUGAGGAUCACCCAUGUAAAAA | 45.2 | 122 |  | 
8 | GUAGUUAGUAGAGGAUAUUAAUAUGUGUAAUAUUGAGAAGGUUACAUGAGGAUCACCCAUGUGAUCAAUCACUGUUAAGGUUGC | 6.97 | 7.06 |  | 
9 | CGAUAUGAUAGAGGAUAUGUUUAACAUGAGGAUCACCCAUGUGACAUGGGAUUAAUAUAUAACUUACAGAAGGCUAUUCAAUCG | 34.4 | 52.4 |  | 
10 | ACAGUCACAAUAACUUGUGGGCGUGAGGAUAUAUAUGGCUCGGAGCGGACAUGAGGAUCACCCAUGUAGAAGGCACGAACUAAU | 6.1 | 8.54 |  | 
11 | GUAUAUAUAUAAGGAUAUAAGUCUAGGACAUGAGGAUCACCCAUGUGUGUCUUAGAAGGUAUAUAUGUAAUACUGUUACAGUAA |  |  | 64.8 | 14.2
12 | AAUUAGGUCACAGGAUAUACUUCAUCCAUAGAUGUAGAAGGGUGUCAGAAUAAUUUCUUACAUGAGGAUCACCCAUGUUUCCAC |  |  | 108 | 48.1
13 | AAUUAUAUACAGAAGGAGUUAUUUAGAGGAUUACUAGGAUAUGUUCACAUGAGGAUCACCCAUGUCAUAUUGGGAUUUAUUAUU | 18 | 24 |  | 
14 | CUCUUGUGAGGAUAUGUAGGUUACGAGAGCAAAACGAACGGACAGAAGGUACAUGAGGAUCACCCAUGUGGGAU | 109 | 95.4 |  | 
15 | AAGUGCCUGUCGAUGCUCGACAUGAGGAUCACCCAUGUACAGCAGGAUAUGCAGAACUACCUCGUGCAGAAGGGCUGUACCAAU | 97.1 | 80.1 |  | 
16 | AAGGUGUUAGGAUAUCGUAGUUUGUGGCAGACGGGAUUUUGCGAGAAGGAACAUGAGGAUCACCCAUGUCGGAU | 28.4 | 28.2 |  | 
17 | AGAAACUACGAGAAGGACAUGAGGAUCACCCAUGUAACCACUAUGUGGAAUGUAGGAUAUCGUAGUUUCAGGAUCGUGAGAUCA | 6.17 | 9.84 |  | 
18 | UGAGAUGUAGUAGGAUAUCAGGUUACAUGAGGAUCACCCAUGUUAGAUUGGUGGAUAGAUGUUGAUGAGAAGGACUUUUGAGUU | 63.5 | 100 |  | 
19 | CCGGACAUUCGGACAUGAGGAUCACCCAUGUAGGCGGAUUCACAGGAUAUAAGUUCGUCCGAGACUUAGAAGGGUGGCUUCCGA |  |  | 119 | 54.6
20 | GGAUAGGACAGAGGAUAUACGUGCUAGAGAUACUAGCAAAAUCUCCUCACAUGAGGAUCACCCAUGUAGAAGGCUGUCCUAUCG | 9.85 | 201 |  | 
21 | UUAUCUUGUCAAGGAUAUGUAGUAUUGAUCUGAAAACAUGAGGAUCACCCAUGUAUAUGGUGGGAACAGAAGGUGAAUGUUGAA | 823 | 727 |  | 
22 | ACUAGAUGAGGAUAUGCAUAUUUUCGUGUUCUUCUAGGUUAACAUGAGGAUCACCCAUGUAGAAGGCGUCUAUA | 19.7 | 35 |  | 
23 | GGUCCACGAGGAUAUCGAUUUUAGUACAUGAGGAUCACCCAUGUUGUCCAGGUUUCGAUUCGAGAAGGCGUGGGCC | 22.2 | 24.6 |  | 
